Compound activity (PubChem)
Most compounds without a hit are left out; they make up all but 6.7% or so of the library.
CSC inhib = cancer stem cell inhibition | 1.1% of 300,000 active | inhibition, % at 7.5 µM | AID 2717 | cancer stem cell-like cells viability, luminescence; in the data active = inhibition above about 75%; inconclusive = no clear call, values can overlap the other calls; tested in HMLE shEcad cells
NR3A LBD binder = NR3A (human) ligand-binding domain modulation; 2.5% of 340,000 active; NR3A LBD differential scanning fluorimetry, Tm shift; 0% = protein alone, 100% = glycine-bound protein; Tm shift relative to glycine control, % at 25 µM; AID 1259313;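 active = melting temperature shift of at least 10% of the positive control shift, at one fixed dose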
T cruzi repl = T. cruzi replication inhibition; inhibition, % (test concentration not listed); T. cruzi beta-gal in NIH3T3, luminescence, 90 h; 1.4% of 300,000 active; AID 1885;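 active = mean inhibition across valid replicates above about 55%, limit read from the data; inconclusive = mean below that limit but half or more replicates reach it; inactive = mean below it, under half of replicates reach it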;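 note: signal also drops with host cell toxicity which is not excluded here; 0% = plate median of DMSO wells and 100% = zero luminescence signal; higher percent means less beta-gal luminescence so fewer parasites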
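Read-out: Parasite load inhibition, % | Test system: Mouse NIH/3T3 fibroblasts infected with β-gal-expressing T. cruzi Tulahuen C4 | Amount: 5,000 cells/well | Medium: DMEM, 2% fetal bovine serum | Signal: GalScreen β-gal luminescence, detergent lysis, 60 min | Timing: 3 h attach, ≥90 h co-culture | Also added: Tulahuen C4 trypomastigotes, 5000/well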
Beta apoptosis = beta cell apoptosis inhibition; 0.8% of 300,000 active; INS-1E cytokine-induced death, ATP luminescence, 48 h; percent of positive-control rescue, neutral wells zero; protection from apoptosis, % (concentration not given with the values);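 active = Every replicate reaches about 75%, or at least half do and their mean reaches it too, limit read from the data; inconclusive = At least half of replicates reach the limit but their mean does not; inactive = Under half of replicates reach the limit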;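 note: 0% = cytokine-treated negative control wells and 100% = positive control rescue; higher means more ATP so stronger rescue from cytokine killing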
PREPL inhibitor = inhibits the human prolyl oligopeptidase-like enzyme; 0.68% of 320,000 active; Q4J6C6; recombinant PREPL, fluorescence polarization activity-based probe; AID 2751; inhibition, % at 5.96 µM;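 note: 0% = enzyme with DMSO and 100% = wells lacking enzyme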
Target sequence (Q4J6C6 whole entry, looked up): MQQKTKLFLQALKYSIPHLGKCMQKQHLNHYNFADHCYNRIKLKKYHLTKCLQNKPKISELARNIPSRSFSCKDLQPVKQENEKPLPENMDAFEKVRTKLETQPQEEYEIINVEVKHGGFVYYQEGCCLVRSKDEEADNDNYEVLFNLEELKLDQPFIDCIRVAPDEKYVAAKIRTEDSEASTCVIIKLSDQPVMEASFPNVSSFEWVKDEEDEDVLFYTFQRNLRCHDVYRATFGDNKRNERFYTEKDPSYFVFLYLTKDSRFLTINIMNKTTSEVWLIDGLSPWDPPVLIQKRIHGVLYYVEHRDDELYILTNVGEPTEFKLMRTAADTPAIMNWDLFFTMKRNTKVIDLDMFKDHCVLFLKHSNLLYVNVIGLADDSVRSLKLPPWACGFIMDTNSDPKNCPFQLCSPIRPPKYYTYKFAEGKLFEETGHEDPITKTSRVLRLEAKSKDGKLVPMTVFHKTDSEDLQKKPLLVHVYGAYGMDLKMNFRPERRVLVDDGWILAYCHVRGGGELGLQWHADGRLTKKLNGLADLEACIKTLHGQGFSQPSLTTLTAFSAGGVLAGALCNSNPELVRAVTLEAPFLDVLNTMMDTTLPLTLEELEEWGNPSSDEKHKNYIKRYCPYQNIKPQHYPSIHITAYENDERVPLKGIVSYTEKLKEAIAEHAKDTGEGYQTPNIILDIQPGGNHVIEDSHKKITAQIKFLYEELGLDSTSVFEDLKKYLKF
CHOP inh = inhibitors of CHOP induction in ER stress response. CHO-K1 CHOP-promoter luciferase, tunicamycin-induced, 15-18 h. inhibition, % at 10 µM. 3.8% of 220,000 active. AID 2732;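 active = compounds that reduced the stress-induced luciferase reporter signal by more than about 70% of percent inhibition, limit read from the data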;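 note: 0% = tunicamycin plus vehicle and 100% = wells without tunicamycin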
PREPL inh cf = human PREPL inhibition, confirmation. shares compounds with PREPL inhibitor. recombinant PREPL, fluorescence polarization activity probe. inhibition, % at 5.96 µM. 67% of 2,000 active;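 note: 0% = protein with DMSO and 100% = wells lacking protein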
Active calls of the source: *; ? = inconclusive; / = no result shown. Cut-off read from the data, not from the text of the source, unless noted: active = inhibition above about 43%; inactive = the rest.

SMILES | CSC inhib | NR3A LBD binder | T cruzi repl | Beta apoptosis | PREPL inhibitor | CHOP inh | PREPL inh cf
CN(C)c1ccc(N=C/C=C2\N(C)c3ccccc3C2(C)C)cc1 | -12.8 | -2.5 | 30.4 | 11.6 | 70.0* | -31.2 | 68.3*
COc1ccccc1-c1nnc2sc(-c3ccc(N(C)C)cc3)nn12 | 54.2 | -6.5 | 23.3 | -0.5 | 51.7* | / | 48.2*
CCN1CCc2nc3sc(C(=O)N4CCc5ccccc5C4)c(N)c3cc2C1 | / | 1.0 | 26.2 | 1.0 | 64.5* | / | 48.0*
Cc1ccccc1NC(=O)CCN1CCc2ccccc2C1 | / | 0.7 | 11.1 | / | 7.6 | 33.6 | /
C#CCOCCOCCOCCNc1nc(N2CCN(C(=O)[C@H](Cc3cc4ccccc4[nH]3)n3cc([C@@H](N)CC(C)C)nn3)CC2)nc(N2CCN(C(=O)[C@H](Cc3cc4ccccc4[nH]3)n3cc([C@@H](N)CC(C)C)nn3)CC2)n1 | 10.8 | -5.2 | 1.5 | 6.3 | 69.0* | -4.1 | 55.7*
CCN(CC)c1ccc(-c2sc(Nc3ccccc3)n[n+]2-c2ccc(F)cc2)cc1 | 2.3 | -9.0 | 29.3 | 32.4 | 53.9* | / | 65.5*
O=C(NCc1cccnc1)C1c2ccccc2C(=O)N1Cc1ccco1 (centres undefined) | -3.6 | -10.7 | 4.9 | -1.8 | 10.3 | -1.7 | /
O=C(O)Cn1cc(/C=N/NC(=O)c2cc3cc(Br)ccc3o2)c2ccccc21 | -6.7 | -3.8 | -4.0 | 0.3 | 22.7 | -13.8 | /
CC(=O)Nc1ccc(NC(=O)CSc2nnc(NC(=O)C3CC3)s2)cc1 | -28.0 | 2.5 | -9.0 | 0.4 | 1.8 | / | /
O=C(CC1CCCC1)N1CCN(S(=O)(=O)c2cccc(F)c2)CC1 | / | 0.5 | / | / | / | / | /
N#CCN(CC#N)C(=O)C1c2ccccc2Oc2ccccc21 | -6.0 | 0.3 | 2.3 | -3.3 | 74.6* | / | -3.6
C#CCOCCOCCOCCNc1nc(N2CCN(C(=O)[C@H](CCCN=C(N)N)n3cc(C(N)[C@H](C)CC)nn3)CC2)nc(N2CCN(C(=O)[C@H](CCCN=C(N)N)n3cc(C(N)[C@@H](C)CC)nn3)CC2)n1 (some centres undefined) | 6.9 | 0.5 | / | -6.9 | 44.1* | / | 33.4
CN(C)c1ccc(NC(=O)c2ccc(Cn3cc([N+](=O)[O-])cn3)cc2)cc1 | 10.9 | -3.8 | 48.5 | 6.7 | 48.1* | 7.2 | 57.4*
C#CCOCCOCCOCCNc1nc(N2CCN(C(=O)[C@H](Cc3ccc(O)cc3)n3cc([C@@H](N)C(C)CC)nn3)CC2)nc(N2CCN(C(=O)[C@H](Cc3cc4ccccc4[nH]3)n3cc([C@@H](N)CC(C)C)nn3)CC2)n1 (some centres undefined) | 6.0 | -3.3 | -16.7 | 2.9 | 55.8* | 12.7 | 47.8*
CNC[C@H](Cc1cccc2ccccc12)NC[C@H](CCSC)NCC1CCC(C(C)(C)C)CC1 (some centres undefined) | 90.3* | / | / | -0.7 | 43.5* | / | 33.6
COc1ccc(N2CCN(c3nc4c(c(=O)n(C)c(=O)n4C)n3Cc3ccccc3)CC2)cc1 | -8.1 | -1.3 | 18.6 | 16.7 | 50.2* | 30.4 | 56.5*
O=C(NCCOc1ccccc1)c1ccc2c(c1)S(=O)(=O)c1cc(Cl)ccc1C2=O | -3.2 | 1.8 | / | 0.1 | 43.5* | / | 29.9
Cc1cc(/C=N/n2cnnc2)c(C)n1-c1ccc(Cl)cc1 | -12.7 | 0.3 | 38.7 | -10.0 | 11.6 | 11.5 | /
CN1CCN(c2nc3c(c(=O)n(C)c(=O)n3C)n2CCSc2nc3ccccc3s2)CC1 | -15.6 | -4.2 | / | -1.4 | 44.6* | 7.2 | 33.6
CC1Cc2ccccc2N1CC(=O)c1c(N)n(Cc2ccccc2)c(=O)n(C)c1=O (centres undefined) | 2.8 | -1.5 | 32.1 | -3.1 | 2.3 | 59.6 | /
O=C(CP(=O)(c1ccccc1)c1ccccc1)Nc1nc2ccccc2s1 | -9.1 | -1.7 | 4.1 | 12.3 | 50.0* | 7.2 | 41.2
c1ccc2c(NCCc3c[nH]c4ccccc34)c3ccccc3nc2c1 | 87.4* | 2.0 | 63.4* | / | 49.9* | / | 57.2*
CN(C)c1ccc(C(CNC(=O)c2ccc(-c3ccccc3)cc2)N2CCOCC2)cc1 (centres undefined) | -10.6 | / | 2.5 | / | 46.8* | / | 64.8*
Cc1ccc(C(=O)N(C)CCOc2ccccc2)cc1S(=O)(=O)N1CCCCC1 | / | 6.5 | / | 2.1 | 13.9 | / | /
O=C(NCc1nnnn1-c1ccc(F)cc1)c1ccc([N+](=O)[O-])o1 | -8.4 | / | 45.9 | -29.9 | 7.4 | / | /
SMILES | CSC inhib | NR3A LBD binder | T cruzi repl | Beta apoptosis | PREPL inhibitor | CHOP inh | PREPL inh cf
O=C(O)/C=C\C(=O)Nc1ccc(N2CCN(c3ccc(F)cc3)CC2)cc1 | -15.5 | -2.3 | -2.6 | / | 51.1* | 0.4 | 25.4
COc1cc(C(=O)NCC2CCCO2)ccc1OCc1ccc(Cl)cc1Cl (centres undefined) | 13.5 | 0.4 | 9.6 | 5.9 | 43.9* | / | 42.9
CC(C)c1ccc([N+](=O)[O-])cc1S(=O)(=O)N1CCN(C)CC1 | -16.9 | 2.0 | 3.5 | -0.2 | 5.0 | / | /
CN(c1ccccc1)S(=O)(=O)c1cccc(NC(=O)CSc2ncc(C(F)(F)F)cc2Cl)c1 | 22.8 | 5.6 | 3.0 | 1.5 | -4.6 | 48.5 | /
CC(C)=C1SC(N2CCN(c3ccc(Cl)cc3)CC2)=NC1=O | -4.8 | 0.3 | -6.7 | -7.2 | 49.5* | -5.0 | 47.5*
CSc1ccc(NC(=O)NCCCN2CCN(c3ccccc3F)CC2)cc1 | -3.7 | -4.2 | 0.5 | -7.3 | 43.3* | 19.8 | 41.6
O=C(CCn1c(=S)oc2ccccc21)Nc1cccc(O)c1 | -1.1 | -1.5 | -11.4 | -1.4 | 11.7 | 25.2 | /
CCOc1ccc(NC(=S)NS(=O)(=O)c2cc(Br)ccc2OCC)cc1 | -3.6 | 0.8 | / | -9.2 | -3.6 | / | /
COc1ccc(C(=O)Nc2ccc(NC(=O)Cc3ccccc3)cn2)cc1 | 4.4 | -2.4 | 4.6 | / | 17.4 | / | /
CN1c2ccccc2Oc2nnc(N3CCN(Cc4ccccc4)CC3)cc21 | 1.9 | -4.0 | 22.0 | 6.3 | 45.9* | -2.3 | 36.8
CC(=O)Nc1ccc(S(=O)(=O)NCCC(=O)Nc2ccc(C)c(Cl)c2)cc1 | -15.0 | 5.0 | -7.9 | 2.3 | 7.1 | -9.2 | /
CCCCC(=O)NC(c1ccc(OC)c(OC)c1)c1c(O)ccc2ccccc12 (centres undefined) | -15.1 | -5.3 | 26.1 | -7.6 | 7.9 | 24.7 | /
Cc1nc2nc(SCC(=O)NCCCN3CCCCCC3)nn2c(C)c1Cc1ccccc1 | -2.1 | -0.2 | 14.5 | -8.6 | 43.1* | / | 36.7
O=S(=O)(Nc1cc2nc3ccccc3nc2n1Cc1ccccc1)c1ccc(Cl)cc1 | 112.3* | 11.9* | 2.2 | 2.9 | 49.7* | 92.5* | 42.1
COc1ccccc1C(=O)NCCNc1ccc([N+](=O)[O-])cc1Cl | -2.6 | -7.9 | -11.3 | / | 5.6 | / | /
CCOc1ccc(NC(=O)CN(C)C(=O)c2cn(-c3ccc(F)cc3)nc2-c2cccc(OC)c2)cc1OCC | -13.0 | 5.2 | 10.5 | 5.8 | -2.6 | / | /
Nc1c(C(=O)NCc2ccc3c(c2)OCO3)c2nc3ccccc3nc2n1CCCN1CCOCC1 | 2.8 | -1.8 | 18.2 | -8.3 | 51.5* | / | 53.7*
CC(=O)N1CCN(Cc2nc3cc(NC(=O)NC4CCCCC4)ccc3n2C)CC1 | / | 0.1 | -4.2 | / | -7.6 | 5.0 | /
COc1cc(/C=N/n2cnnc2)ccc1OCc1ccccc1 | -3.9 | 1.9 | 51.5 | -5.3 | 46.2* | -12.1 | 42.3
